{"source": "ChEMBL document CHEMBL4834479", "about": "“Discovery of the first chemical tools to regulate MKK3-mediated MYC activation in cancer” (Bioorg Med Chem, 2021)", "key": {"[1]": {"target": "T1, MAP2K3/Myc proto-oncogene protein (Homo sapiens, UniProt P01106+P46734)", "T1 sequence (P01106 whole entry, one chain of several)": "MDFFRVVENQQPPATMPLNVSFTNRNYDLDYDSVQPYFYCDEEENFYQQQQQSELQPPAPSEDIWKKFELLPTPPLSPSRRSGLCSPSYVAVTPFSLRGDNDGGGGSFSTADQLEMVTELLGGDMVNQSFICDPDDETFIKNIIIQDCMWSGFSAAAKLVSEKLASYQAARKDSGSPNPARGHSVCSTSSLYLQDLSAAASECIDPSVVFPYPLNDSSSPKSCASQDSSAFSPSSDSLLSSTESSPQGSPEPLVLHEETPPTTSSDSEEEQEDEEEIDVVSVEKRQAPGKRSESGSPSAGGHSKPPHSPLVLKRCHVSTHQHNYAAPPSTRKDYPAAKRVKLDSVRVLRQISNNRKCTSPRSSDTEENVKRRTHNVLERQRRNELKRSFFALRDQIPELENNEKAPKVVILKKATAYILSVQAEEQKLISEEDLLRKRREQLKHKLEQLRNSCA", "assay": "Disruption of interaction between human recombinant GST-tagged MKK3/VF-tagged MYC expressed in HEK293T cells measured after 2 hrs by TR-FRET assay", "type": "cell-based"}, "[2]": {"target": "T2, MAP2K3/Myc proto-oncogene protein (Homo sapiens) (UniProt P46734+P01106)", "T2 sequence (P01106 whole entry, looked up, one chain of several)": "as the sequence (P01106 whole entry, one chain of several) above", "assay": "Disruption of interaction between human recombinant GST-tagged MKK3/VF-tagged MYC expressed in HEK293T cells at 20 uM measured after 2 hrs by TR-FRET assay", "type": "cell-based"}, "[3]": {"target": "T2, MAP2K3/Myc proto-oncogene protein (Homo sapiens)", "assay": "Disruption of interaction between human recombinant GST-tagged MKK3/VF-tagged MYC expressed in HEK293T cells up to 100 uM measured after 2 hrs by TR-FRET assay", "type": "cell-based", "details": "dose microM <=100, time 2.0 hrs"}, "[4]": {"target": "T2, MAP2K3/Myc proto-oncogene protein (Homo sapiens)", "assay": "Disruption of MKK3/MYC protein-protein interaction in human HCT-116 cells transfected with VF-tagged MKK3 assessed as inhibition of MYC transcriptional activity at 0.5 to 2 uM measured after 12 hrs by […] reporter assay", "type": "cell-based", "details": "dose 0.5-2 µM", "method_in_brief": "(§1)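 Cells were transfected with Venus-Flag-MKK3 or Venus-Flag vector plus a firefly luciferase reporter carrying three MYC E-box sites (or a mutant E-box control) and a Renilla normalization vector. Compound in DMSO (0.5–5 µM, 0.1% DMSO final) was added 36 h post-transfection and cells were incubated 12 h more. Dual-luciferase read-out: firefly/Renilla ratio, then wild-type over mutant E-box fold.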"}, "[5]": {"target": "T2, MAP2K3/Myc proto-oncogene protein (Homo sapiens)", "assay": "Disruption of MKK3/MYC protein-protein interaction in human HCT-116 cells assessed as decrease in MYC level at 0.5 to 10 uM measured by western blot assay", "type": "cell-based", "details": "dose 0.5-10 µM"}, "[6]": {"target": "DNA (cytosine-5)-methyltransferase 1 (Homo sapiens, UniProt P26358)", "sequence (P26358 whole entry)": "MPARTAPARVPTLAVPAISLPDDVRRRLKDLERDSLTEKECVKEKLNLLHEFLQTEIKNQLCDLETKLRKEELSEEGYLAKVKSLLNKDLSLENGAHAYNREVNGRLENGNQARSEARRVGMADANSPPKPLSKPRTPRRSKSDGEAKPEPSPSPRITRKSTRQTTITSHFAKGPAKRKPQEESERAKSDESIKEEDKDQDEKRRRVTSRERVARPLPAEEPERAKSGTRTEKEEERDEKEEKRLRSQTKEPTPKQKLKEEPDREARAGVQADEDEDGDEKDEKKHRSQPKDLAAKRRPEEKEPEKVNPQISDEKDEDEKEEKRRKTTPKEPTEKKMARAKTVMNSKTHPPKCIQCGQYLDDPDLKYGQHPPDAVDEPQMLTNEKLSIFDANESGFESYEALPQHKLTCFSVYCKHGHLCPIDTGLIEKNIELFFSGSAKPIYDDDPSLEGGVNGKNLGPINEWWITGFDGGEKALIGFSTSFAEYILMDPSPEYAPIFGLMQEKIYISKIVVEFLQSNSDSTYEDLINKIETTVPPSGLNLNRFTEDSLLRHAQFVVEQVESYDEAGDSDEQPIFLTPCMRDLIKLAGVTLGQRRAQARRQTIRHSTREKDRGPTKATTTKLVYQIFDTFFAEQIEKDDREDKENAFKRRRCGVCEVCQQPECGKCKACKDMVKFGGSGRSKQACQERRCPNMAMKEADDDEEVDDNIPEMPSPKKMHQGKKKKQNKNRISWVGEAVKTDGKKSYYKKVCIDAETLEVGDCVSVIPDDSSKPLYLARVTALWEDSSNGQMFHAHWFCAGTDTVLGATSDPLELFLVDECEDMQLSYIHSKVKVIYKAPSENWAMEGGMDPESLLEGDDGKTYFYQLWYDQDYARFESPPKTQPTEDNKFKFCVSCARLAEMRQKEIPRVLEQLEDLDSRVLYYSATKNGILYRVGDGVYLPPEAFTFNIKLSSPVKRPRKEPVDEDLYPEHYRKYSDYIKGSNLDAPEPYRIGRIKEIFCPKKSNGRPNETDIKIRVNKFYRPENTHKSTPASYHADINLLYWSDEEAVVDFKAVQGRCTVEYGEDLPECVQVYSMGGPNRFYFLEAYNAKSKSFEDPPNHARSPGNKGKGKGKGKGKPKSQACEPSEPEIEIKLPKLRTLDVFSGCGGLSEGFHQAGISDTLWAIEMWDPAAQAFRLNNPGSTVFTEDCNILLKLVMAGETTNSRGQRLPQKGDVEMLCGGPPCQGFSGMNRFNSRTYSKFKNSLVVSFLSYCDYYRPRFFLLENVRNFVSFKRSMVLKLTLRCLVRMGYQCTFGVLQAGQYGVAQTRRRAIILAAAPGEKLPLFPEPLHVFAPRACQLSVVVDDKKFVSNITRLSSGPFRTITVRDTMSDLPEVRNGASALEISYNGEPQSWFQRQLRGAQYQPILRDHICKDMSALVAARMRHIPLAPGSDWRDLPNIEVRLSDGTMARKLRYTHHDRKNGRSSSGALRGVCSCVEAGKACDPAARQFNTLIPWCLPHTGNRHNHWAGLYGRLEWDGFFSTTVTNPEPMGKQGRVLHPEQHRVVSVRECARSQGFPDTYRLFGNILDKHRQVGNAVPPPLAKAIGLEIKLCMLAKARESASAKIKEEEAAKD", "assay": "Inhibition of DNMT (unknown origin) by densitometric analysis"}, "[7]": {"target": "T2, MAP2K3/Myc proto-oncogene protein (Homo sapiens)", "assay": "Disruption of MKK3/MYC protein-protein interaction in human HCT-116 cells assessed as decrease in CDK4 level at 0.5 to 10 uM measured by western blot assay", "type": "cell-based", "details": "dose 0.5-10 µM"}, "[8]": {"target": "T2, MAP2K3/Myc proto-oncogene protein (Homo sapiens)", "assay": "Disruption of MKK3/MYC protein-protein interaction in human HCT-116 cells assessed as decrease in PDL1 level at 0.5 to 10 uM measured by western blot assay", "type": "cell-based", "details": "dose 0.5-10 µM"}, "[9]": {"target": "c-Myc/c-Max (Homo sapiens) (UniProt P01106+P61244)", "sequence (P01106 whole entry)": "as the sequence (P01106 whole entry, one chain of several) above", "sequence (P61244 2-160 partner limits assumed)": "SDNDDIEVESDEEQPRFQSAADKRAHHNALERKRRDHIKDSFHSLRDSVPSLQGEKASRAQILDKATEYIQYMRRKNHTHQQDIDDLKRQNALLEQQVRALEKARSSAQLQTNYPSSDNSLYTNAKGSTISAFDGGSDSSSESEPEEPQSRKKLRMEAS", "assay": "Disruption of interaction between human recombinant GST-tagged MAX/VF-tagged MYC expressed in HEK293T cells at 50 uM incubated for 30 mins by GST pull-down assay", "type": "cell-based", "method_in_brief": "(§2)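 GST- and Venus-Flag-tagged human proteins were co-expressed in HEK293T cells for 48 h and lysed in 1% NP-40 buffer (HEPES pH 7.5) at 4 °C. Cleared lysates were pre-incubated 30 min with 50 µM compound or DMSO, then 75 min with glutathione sepharose. Beads were washed three times, eluted in SDS loading buffer, and analysed by Western blot.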"}, "[10]": {"target": "T2, MAP2K3/Myc proto-oncogene protein (Homo sapiens)", "assay": "Disruption of MKK3/MYC protein-protein interaction in human MDA-MB-468 cells transfected with VF-tagged MKK3 assessed as inhibition of MYC transcriptional activity measured after 12 hrs by […] reporter assay", "type": "cell-based", "details": "dose 0.5-5 µM", "method_in_brief": "as §1"}, "HCT-116 [11]": {"test_system": "HCT-116", "assay": "Inhibition of cell migration in human HCT-116 cells assessed as relative wound density at 3 uM measured after 18 hrs by scratch wound healing assay (reference value: 20%)", "type": "functional", "design": "scale not given: the % may be the effect or the level left", "method_in_brief": "(§3)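 Confluent HCT116 monolayers were wounded, washed with fresh medium, and given medium with compound at set concentrations or DMSO. Live-cell imaging scanned every 2 h over 18 h, with relative wound density as the read-out. Four replicates were run.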"}, "[12]": {"target": "T2, MAP2K3/Myc proto-oncogene protein (Homo sapiens)", "assay": "Disruption of MKK3/MYC protein-protein interaction in human MDA-MB-468 cells assessed as decrease in MYC level at 1 to 20 uM measured by western blot assay", "type": "cell-based", "details": "dose 1-20 µM"}, "[13]": {"target": "T1, MAP2K3/Myc proto-oncogene protein", "assay": "Disruption of interaction between human recombinant GST-tagged MKK3 (1 to 210 residues)/VF-tagged MYC expressed in HEK293T cells measured after 2 hrs by TR-FRET assay", "type": "cell-based"}, "[14]": {"target": "T3, Dual specificity mitogen-activated protein kinase kinase 3 (Homo sapiens) (UniProt P46734)", "T3 sequence (whole entry)": "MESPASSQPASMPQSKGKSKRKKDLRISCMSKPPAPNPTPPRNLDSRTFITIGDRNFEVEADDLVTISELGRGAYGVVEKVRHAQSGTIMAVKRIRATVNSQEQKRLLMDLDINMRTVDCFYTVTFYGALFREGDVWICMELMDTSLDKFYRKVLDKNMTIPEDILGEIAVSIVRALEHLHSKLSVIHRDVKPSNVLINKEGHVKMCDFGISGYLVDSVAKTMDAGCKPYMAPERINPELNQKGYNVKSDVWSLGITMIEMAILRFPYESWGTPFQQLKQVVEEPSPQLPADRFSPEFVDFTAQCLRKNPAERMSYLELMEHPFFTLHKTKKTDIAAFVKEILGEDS", "assay": "Inhibition of MKK3 in human HEK293T cells assessed as inhibition of p38 phosphorylation by western blot analysis", "type": "cell-based"}, "[15]": {"target": "T2, MAP2K3/Myc proto-oncogene protein (Homo sapiens)", "assay": "Disruption of interaction between human recombinant GST-tagged MKK3/VF-tagged MYC expressed in HEK293T cells at 50 uM incubated for 30 mins by GST pull-down assay", "type": "cell-based", "method_in_brief": "as §2"}, "[16]": {"target": "T2, MAP2K3/Myc proto-oncogene protein (Homo sapiens)", "assay": "Disruption of MKK3/MYC protein-protein interaction in human MDA-MB-468 cells assessed as decrease in PDL1 level at 1 to 20 uM measured by western blot assay", "type": "cell-based", "details": "dose 1-20 µM"}, "[17]": {"target": "T2, MAP2K3/Myc proto-oncogene protein (Homo sapiens)", "assay": "Disruption of interaction between human recombinant GST-tagged MKK3 expressed in HEK293T cells/MYC in human HCT116 cells incubated for 30 mins by GST pull-down assay", "type": "cell-based", "details": "dose 2-5 µM"}, "HCT-116 [18]": {"test_system": "HCT-116", "assay": "Inhibition of cell migration in human HCT-116 cells measured after 18 hrs by scratch wound healing assay", "type": "functional, cell-based", "details": "dose 0.75-3 µM", "method_in_brief": "as §3"}, "[19]": {"target": "T2, MAP2K3/Myc proto-oncogene protein (Homo sapiens)", "assay": "Disruption of MKK3/MYC protein-protein interaction in human MDA-MB-468 cells assessed as decrease in CDK4 level at 1 to 20 uM measured by western blot assay", "type": "cell-based", "details": "dose 1-20 µM"}, "MDA-MB-468": {"test_system": "MDA-MB-468", "assay": "Inhibition of Renilla luciferase activity expressed in human MDA-MB-468 cells assessed as decrease in luminescence at 10 uM measured after 12 hrs by luminescence assay", "type": "cell-based", "method_in_brief": "(§4)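 Renilla luciferase luminescence was compared between cells treated with 10 µM compound and DMSO control, within the dual-luciferase MYC reporter set-up, using a 12 h compound incubation.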"}, "HEK293T": {"test_system": "HEK293T", "assay": "Disruption of interaction between human recombinant GST-tagged MKK3/VF-tagged p38 expressed in HEK293T cells at 50 uM incubated for 30 mins by GST pull-down assay", "type": "cell-based", "method_in_brief": "as §2"}, "HCT-116 [20]": {"test_system": "HCT-116", "assay": "Cytotoxicity against human HCT-116 cells assessed as reduction in cell viability measured after 72 hrs by Alamar blue assay", "type": "functional, cell-based", "details": "HCT-116, 72 h", "method_in_brief": "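HCT116 cells in DMEM with 10% FBS at 37 °C, 5% CO2, seeded and treated next day with compound or DMSO. After 72 h, CellTiter-Blue reagent was added for 2 h at 37 °C and fluorescence read at 560 ex/590 em. Background came from medium-only wells, and viability was taken relative to DMSO control.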"}, "HCT-116 [21]": {"test_system": "HCT-116", "assay": "Inhibition of Renilla luciferase activity expressed in human HCT-116 cells assessed as decrease in luminescence at 10 uM measured after 12 hrs by luminescence assay", "type": "cell-based", "method_in_brief": "as §4"}, "HCT-116 [22]": {"test_system": "HCT-116", "assay": "Inhibition of cell migration in human HCT-116 cells at 0.75 to 3 uM by scratch wound healing assay", "type": "functional, cell-based", "details": "dose 0.75-3 µM, TDE = time-dependent effect"}, "[23]": {"target": "T1, MAP2K3/Myc proto-oncogene protein", "assay": "Disruption of interaction between human recombinant GST-tagged MKK3/His-tagged MYC HLH LZ domain measured after 2 hrs by TR-FRET assay", "type": "protein assay"}}, "note": "The source made the active and inactive calls. The calls are words filed in the database; no cut-off is given here."}
{"smiles": "O=C(O)C1=CC(=C(c2ccc(O)c(C(=O)O)c2)c2ccc(O)c(C(=O)O)c2)C=CC1=O", "note": "[AURINTRICARBOXYLIC ACID]", "values": [{"measurement": "IC50", "setting": "[1]", "result": 14.1, "unit": "µM"}, {"measurement": "inhibition", "setting": "[2]", "result": 58, "unit": "%"}]}
{"smiles": "Cc1cc2c(C(C)C)c(O)c(O)c(C=O)c2c(O)c1-c1c(C)cc2c(C(C)C)c(O)c(O)c(C=O)c2c1O", "values": [{"measurement": "Activity", "setting": "[3]", "result": "inactive"}, {"measurement": "inhibition", "setting": "[2]", "result": 31, "unit": "%"}]}
{"smiles": "CC(C)c1cc(C(C)C)c(CC(=O)NS(=O)(=O)Oc2c(C(C)C)cccc2C(C)C)c(C(C)C)c1", "note": "[AVASIMIBE]", "values": [{"measurement": "IC50", "setting": "[1]", "result": 63.9, "unit": "µM"}]}
{"smiles": "O=C(O)[C@H](Cc1c[nH]c2ccccc12)N1C(=O)c2ccccc2C1=O", "values": [{"measurement": "Activity", "setting": "[4]", "result": "inactive"}, {"measurement": "Activity", "setting": "[3]", "result": "inactive"}, {"measurement": "Activity", "setting": "[5]", "result": "inactive"}, {"measurement": "IC50", "setting": "[6]", "result": 0.115, "unit": "µM"}, {"measurement": "Activity", "setting": "[7]", "result": "inactive"}, {"measurement": "Activity", "setting": "[8]", "result": "inactive"}]}
{"smiles": "Cc1cc(Nc2ccc(NC(=O)c3ccc(Nc4ccnc5ccccc45)cc3)cc2)nc(N)n1", "values": [{"measurement": "Activity", "setting": "[9]", "result": "inactive"}, {"measurement": "Activity", "setting": "[10]", "result": "Dose-Dependent Effect"}, {"measurement": "IC50", "setting": "[1]", "result": 8.46, "unit": "µM"}, {"measurement": "Activity", "setting": "HCT-116 [11]", "result": 8, "unit": "%"}, {"measurement": "Activity", "setting": "[12]", "result": "Active"}, {"measurement": "IC50", "setting": "[13]", "result": 3.8, "unit": "µM"}, {"measurement": "inhibition", "setting": "[14]", "result": "inactive"}, {"measurement": "Activity", "setting": "[15]", "result": "Active"}, {"measurement": "Activity", "setting": "[4]", "result": "Dose-Dependent Effect"}, {"measurement": "Activity", "setting": "[16]", "result": "Active"}, {"measurement": "Activity", "setting": "[17]", "result": "Dose-Dependent Effect"}, {"measurement": "Activity", "setting": "[5]", "result": "Active"}, {"measurement": "Activity", "setting": "[7]", "result": "Active"}, {"measurement": "inhibition", "setting": "HCT-116 [18]", "result": "Dose-Dependent Effect"}, {"measurement": "Activity", "setting": "[19]", "result": "Active"}, {"measurement": "Activity", "setting": "[8]", "result": "Active"}, {"measurement": "inhibition", "setting": "MDA-MB-468", "result": "inactive"}, {"measurement": "inhibition", "setting": "[2]", "result": 37, "unit": "%"}, {"measurement": "Activity", "setting": "HEK293T", "result": "inactive"}, {"measurement": "IC50", "setting": "HCT-116 [20]", "result": 3.2, "unit": "µM"}, {"measurement": "inhibition", "setting": "HCT-116 [21]", "result": "inactive"}, {"measurement": "inhibition", "setting": "HCT-116 [22]", "result": "Tde"}, {"measurement": "IC50", "setting": "[23]", "result": 9.67, "unit": "µM"}]}
